# Bioassay records from PubChem BioAssay.
# Most compounds without a hit are left out; they make up all but 2.9% or so of the library.
# UBC13 inh = inhibitors of human UBC13 polyubiquitin chain formation | inhibition, % at 20 µM | AID 485273 | 330,000 tested, 0.47% active | TR-FRET | P61088; in the data active = inhibition above about 45%, passing the limit was not always enough
# Target sequence (P61088 whole entry, looked up): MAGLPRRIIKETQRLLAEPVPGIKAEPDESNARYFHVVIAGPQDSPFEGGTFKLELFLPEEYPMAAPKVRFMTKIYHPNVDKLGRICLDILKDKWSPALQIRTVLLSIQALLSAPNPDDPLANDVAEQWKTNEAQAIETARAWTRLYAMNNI
# MEKK3 PB1 HTS = MEKK3-MEK5 PB1 interaction, increase or decrease. 290,000 tested, 1.4% active. Q99759. binding response (% of control), % at 10 µM. bead-based flow cytometry, Alexa488-MEK5 binding to MEKK3; actives lie on both sides; 0 = blocked by unlabeled MEK5, 100 = vehicle;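 active = binding response more than 3 SD above or below the average of its plate-row segment, actives on both sides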;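 note: Alexa488 bead fluorescence after subtracting the streptavidin-only scavenger bead signal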
# Apaf-1 inh = human Apaf-1 inhibition; O14727; reconstituted apoptosome caspase-3 activity, DEVD-Rh110 fluorescence; inhibition, % at 20 µM; 330,000 tested, 0.71% active; active = inhibition of at least 40% at 20 µM;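 note: plate controls were DMSO wells for no effect and DEVD-CHO caspase inhibitor wells for full effect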
#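 Material: cell-free apoptosome with Apaf-1, procaspase-3 and caspase-9; Buffer or medium: Hepes pH 7.5 with detergent and BSA; Reagent: cytochrome c trigger plus (Z-DEVD)2-Rh110 caspase-3 substrate; Times: compound with Apaf-1, dATP, procaspase-3 30 min, then 50 min reaction, room temperature; Technique: Rh110 fluorescence intensity.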
# MEKK2 WT-MEK5 = raises or lowers MEK5 binding to wildtype human MEKK2 PB1 domain; Q9Y2U5; bead flow cytometry, Alexa488-MEK5 binding to MEKK2 WT; actives lie on both sides; binding response (% of control), % at 10 µM; 290,000 tested, 1.1% active; in the data active = binding response below about 67% or above about 130%
# MEKK2 mut-MEK5 = signal of MEK5 binding to mutant human MEKK2 PB1 domain. bead flow cytometry, Alexa488-MEK5 binding to MEKK2 mutant. percent response, % at 10 µM. 290,000 tested, 0.35% active; in the data active = percent response above about 24%, passing the limit was not always enough
# MEKK2wt confirm = raises or lowers MEK5 binding to wildtype human MEKK2, retest; shares compounds with MEKK3 PB1 HTS; bead flow cytometry, Alexa488-MEK5 binding to MEKK2 WT; actives lie on both sides; binding response (% of control), % at 10 µM; 5,900 tested, 2.4% active; AID 1892; in the data active = binding response below about 16% or above about 210%; inactive = in between
# MEKK2mut-MEK5 = signal of MEK5 binding to mutant human MEKK2, retest. shares compounds with MEKK3 PB1 HTS. bead flow cytometry, Alexa488-MEK5 binding to MEKK2 mutant. percent response, % at 10 µM. 5,900 tested, 2% active. AID 1893; in the data active = percent response mostly above about 71%, no sharp cut-off; inactive = mostly below about 38%;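 note: higher means compound restores mutant binding toward wildtype level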
# MEKK3-MEK5 inh = confirmation of inhibitors of MEK5 binding to human MEKK3. bead flow cytometry, Alexa488-MEK5 binding to MEKK3; stronger effect = lower value. shares compounds with MEKK3 PB1 HTS. 5,900 tested, 1.8% active. AID 1894. binding response (% of control), % at 10 µM;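 active = binding response below 72% of control, or above a set upper limit, though filed actives all read lower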;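 note: 100% = DMSO only wells and 0% = binding blocked by excess unlabeled MEK5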
# * hit, by the source's call; . = no result given; [ ] = another dose, or the depositor's remark.
SMILES,UBC13 inh,MEKK3 PB1 HTS,Apaf-1 inh,MEKK2 WT-MEK5,MEKK2 mut-MEK5,MEKK2wt confirm,MEKK2mut-MEK5,MEKK3-MEK5 inh
Cc1cc(C)n(-c2nc(SCC(=O)O)c3c4c(sc3n2)COC(C)(C)C4)n1,20,102,-19,105,4,.,.,.
CCc1nnc(NC(=O)CSc2ccc(-c3ccccc3OC)nn2)s1,12,67*[inhibitor],-10,83,-3,97,-3,100
O=C(O)c1cccc(N2CCCC2=O)c1,2,112,-21,106,7,.,.,.
Cc1ccc(/C=N/NC(=O)c2cccc([N+](=O)[O-])c2)o1,.,133*,.,105,4,115,10,104
COC(=O)CC(NS(=O)(=O)c1cccs1)c1ccccc1Cl (stereo not given),8,103,9,100,-2,.,.,.
CSc1nnc2ccc(-c3ccccn3)nn12,-11,64*[inhibitor],-18,76,-19,101,0,101
Cc1ccc(S(=O)(=O)c2cccc(S(=O)(=O)N3CCOCC3)c2)cc1S(=O)(=O)N1CCOCC1,6,2.0*[inhibitor],0,2.0*[inhibitor],-15,97,-8,95
COc1ccc(-c2csc(NC(=O)CS(=O)(=O)c3ccccc3)n2)cc1,0,.,13,.,.,.,.,.
CCN(CC)C(=O)c1sc(NC(=O)C(Sc2ccccc2)c2ccccc2)c(C(=O)OC(C)C)c1C (stereo not given),-9,113,17,112,7,.,.,.
NC(=O)C12CCCC(Br)(CCC1)C2,3,86,-18,96,-25,.,.,.
CC(=O)O[C@]1(C(C)=O)CCC2C3C=C(C)C4=CC(=O)CC[C@]4(C)C3CC[C@@]21C (stereo not given in full),-4,95,20,99,1,.,.,.
Cc1ccc(NC(=O)/C=C/C(=O)O)c(NC(=O)c2ccccc2)c1,-4,112,-8,111,14,.,.,.
Oc1ccc(N2CCN(Cc3cc4c(cc3Br)OCCO4)CC2)cc1,5,101,11,104,0,.,.,.
N/C(=N\OC(=O)C(c1ccccc1)c1ccccc1)c1ccccn1,-1,2.0*[inhibitor],3,2.0*[inhibitor],1,97,-7,99
c1ccc2c(NCCc3c[nH]c4ccccc34)c3ccccc3nc2c1,36,112,6,220*,48*,176,46,106
CCOC(=O)c1sc2nc(C(C)C)c3c(c2c1N)CCC3,3,138*,6,108,0,147,39,112
Cc1ccc(/C=N/NC(=O)c2cccs2)o1,-17,128*,0,110,1,104,8,103
CCOC(=O)C1=C(NC(=S)NC(=O)c2ccccc2)c2ccccc2CC1(C)CC (stereo not given),6,94,11,30*[inhibitor],1,98,0,101
COc1ccc2cc(/C=C/C(=O)N3CCN(CC(=O)N4CCCCCC4)CC3)ccc2c1,6,101,24,95,-5,.,.,.
CCc1cc2ccc(OC)cc2nc1SCC(=O)Nc1cc(C)on1,5,123*,-4,117,5,98,-1,103
Cc1cc(C)n(-c2nc(SCCN(C)C)c3c4c(sc3n2)CCCC4)n1,30,124*,6,211*,49*,152,28,98
O=C(Nc1ccc2c(c1)OCO2)C(=O)c1c[nH]c2ccccc12,-3,99,-15,100,1,.,.,.
Nc1nc(-c2c(Cl)cccc2Cl)no1,-2,100,-16,98,1,.,.,.
COCC1CCN(Cc2c(C(=O)N3CCc4ccccc4C3)nc3ccc(Cl)cn23)C1 (stereo not given),-1,101,15,97,3,.,.,.
Cc1cccc(C)c1OCCOCCN1CCN(C)CC1,7,105,1,145*,6,121,16,102
SMILES,UBC13 inh,MEKK3 PB1 HTS,Apaf-1 inh,MEKK2 WT-MEK5,MEKK2 mut-MEK5,MEKK2wt confirm,MEKK2mut-MEK5,MEKK3-MEK5 inh
Cc1ccc(OCC(=O)Nc2cccnc2Cl)cc1C,6,100,5,104,2,.,.,.
COc1cccc(/C=N/NC(=O)CCc2n[nH]c(=O)[nH]c2=O)c1O,4,128*,-3,103,0,109,5,103
Cc1cccc(N=Cc2cc3c(cc2[N+](=O)[O-])OCO3)c1,-24,103,35,100,1,.,.,.
CC(=O)Nc1ccc(S(=O)(=O)N[C@@H](C)C(=O)OCC(=O)c2ccc(C)cc2)cc1,4,.,-2,.,.,.,.,.
O=C(CN1C(=O)/C(=C/c2cccc(Br)c2)SC1=S)N1CCCC1,-7,153*,19,112,1,100,0,97
CCOc1ccccc1N(CC(=O)NC1CCCC1)C(=O)CCCC(=O)Nc1ccccn1,-15,2.0*[inhibitor],1,2.0*[inhibitor],-39,95,-3,98
Cn1ccnc1Sc1ccc(C=O)cc1[N+](=O)[O-],-16,74*[inhibitor],4,91,-2,94,-7,96
O=C([C@@H]1CC=C[C@@H]2CCN(C3CC3)C(=O)[C@@H]21)N1CCN(c2ccccc2)CC1,7,80*[inhibitor],-7,91,-3,103,16,103
CCc1cc2ccc(OC)cc2nc1SCC(=O)NNC(C)=O,-1,135*,-9,124,6,99,-1,103
CCn1c(=O)c2cc(C(=O)NCCC(C)C)sc2c2ccccc21,14,102,17,101,0,.,.,.
O=[N+]([O-])c1ccc(CNCc2cc(Cl)ccc2O)cc1,13,.,7,.,.,.,.,.
COc1ccc(NC(=O)C2CCCN2C(=O)NC2CCCCC2)cc1 (stereo not given),6,100,-8,101,3,.,.,.
COc1ccc(CNC(=O)CSCc2ccccc2Cl)cc1,1,128*,1,105,1,103,0,103
CCN(CCNCC(O)COCc1ccc(Cl)cc1)c1cccc(C)c1 (stereo not given),29,112,-13,159*,20,128,18,105
Cc1ccc(Nc2nc(CSc3nnc(-c4ccc(F)cc4)n3C)cs2)cc1,3,1.0*[inhibitor],12,3.0*[inhibitor],-8,99,-1,100
O=C(COC(=O)CCC(NC(=O)OCc1ccccc1)C(=O)OCC(=O)Nc1ccccc1)Nc1ccccc1 (stereo not given),5,152*,15,113,1,109,4,103
